The values below come from ChEMBL document CHEMBL1143230, “5-Substituted 2-aminothiophenes as A1 adenosine receptor allosteric enhancers” (Bioorg Med Chem, 2008).

Common to all, as to settings: CHO-K1
Test [1] deals with T1, Adenosine receptor A1 (Homo sapiens) (UniProt P30542).
T1 sequence (whole entry): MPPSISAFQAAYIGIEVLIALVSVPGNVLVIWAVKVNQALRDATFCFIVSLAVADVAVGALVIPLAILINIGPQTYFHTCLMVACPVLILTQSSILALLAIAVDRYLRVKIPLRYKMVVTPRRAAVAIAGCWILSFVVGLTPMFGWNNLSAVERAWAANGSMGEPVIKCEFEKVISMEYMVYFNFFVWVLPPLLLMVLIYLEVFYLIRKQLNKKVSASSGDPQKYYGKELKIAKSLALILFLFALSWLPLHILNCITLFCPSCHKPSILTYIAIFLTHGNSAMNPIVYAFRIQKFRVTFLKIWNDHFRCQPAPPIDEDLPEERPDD
The experiment in a line: Activity at human adenosine A1 receptor expressed in CHOK1 cells assessed as agonist-receptor ternary complex remaining by […]. The format is functional, cell-based. The essentials: (§1)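 Membranes from CHO-K1 cells stably expressing hA1AR, 10 ug protein. Phase 2: vehicle or enhancer for 30 min. Phase 3: 100 uM BW-1433 plus 25 uM GTPgammaS for 10 min. Score = % specific binding remaining. ED50 and maximal score from hyperbolic fit over 0.1–50 uM, N = 2–3.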

The target in test [2] is T1, Adenosine receptor A1 (Homo sapiens). The test can be described thus: Displacement of [3H]CPX from human adenosine A1 receptor expressed in CHOK1 cells at 10 uM relative to control. The format is cell-based. The essentials:
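Membranes from CHO-K1 cells expressing human A1 receptor, resuspended at 400 ug/mL in HE buffer with 1 U/mL adenosine deaminase. Incubated with [3H]CPX (2 nM in the added buffer) and 10 uM enhancer (final) for 90 min at room temperature. Non-specific binding defined with 100 uM NECA. Filtration, scintillation counting, triplicate, expressed as % inhibition versus control binding.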

The target is the same in test [3]. The experiment in a line: Activity at human adenosine A1 receptor expressed in CHOK1 cells assessed as agonist-receptor ternary complex remaining by […] after 10 mins. The format is functional, cell-based. Details: concentration or dose not given beside the values. The essentials: as §1
A general note: Binding of GTPγS marks nucleotide exchange on a G protein.

In the case of `CCOC(=O)c1c(N)sc(-c2ccc([N+](=O)[O-])cc2)c1-c1cccc(C(F)(F)F)c1`, the ED50 in test [1] was > 10 µM. This compound returned an inhibition in test [2] of 71.4%. The Activity in test [3] came to 10.3%.

Consider `CCOC(=O)c1c(N)sc(-c2ccccc2)c1-c1cccc(C(F)(F)F)c1`, for which, in test [1], the ED50 was > 10 µM. The inhibition in test [2] came out at 83.6%. Further, in test [3], the Activity amounted to 13.2%.

On to `CCOC(=O)c1c(N)sc(-c2cccc(C(C)=O)c2)c1-c1cccc(C(F)(F)F)c1`, for which the ED50 in test [1] is > 10 µM. This compound also yielded an inhibition in test [2] of 68.9%. Further, in test [3], the Activity is 14.4%.

Consider `CCOC(=O)c1c(N)sc(-c2ccc(C(F)(F)F)cc2)c1-c1cccc(C(F)(F)F)c1`, for which the ED50 in test [1] is > 10 µM. In test [2], this compound gave an inhibition of 48.5%. For the same compound, the Activity in test [3] is 14.8%.

As to `CCOC(=O)c1c(-c2cccc(C(F)(F)F)c2)csc1N`, the ED50 in test [1] turned out to be 9.4 µM. This compound also yielded an inhibition in test [2] of 93%. Also, in test [3], the Activity was 7.8%.

With `CC(=O)c1ccc(-c2sc(N)c(C(=O)c3ccccc3)c2-c2cccc(C(F)(F)F)c2)cc1`, the ED50 in test [1] was > 10 µM. Also, the inhibition in test [2] was determined as 25.6%. Besides, in test [3], the Activity stood at 4.8%.

In the case of `Nc1sc(-c2ccc([N+](=O)[O-])cc2)c(-c2cccc(C(F)(F)F)c2)c1C(=O)c1ccccc1`, the ED50 in test [1] was > 10 µM. The inhibition in test [2] was 34.8%. Moreover, in test [3], the Activity was determined as 23.7%.

As for `Nc1scc(-c2cccc(C(F)(F)F)c2)c1C(=O)c1ccccc1`, the ED50 in test [1] was 15.8 µM. The compound also showed an inhibition in test [2] of 61.1%. Besides, the Activity in test [3] was 76.8%.

With `CCOC(=O)c1c(N)sc(-c2ccc(OC)cc2)c1-c1cccc(C(F)(F)F)c1`, the ED50 in test [1] was > 10 µM. Moreover, in test [2], the inhibition was 81.5%. The Activity in test [3] was 17.5%.

Take `CCOC(=O)c1c(N)sc(-c2ccc(-c3ccncc3)cc2)c1-c1cccc(C(F)(F)F)c1`: the ED50 in test [1] was > 10 µM. For the same compound, in test [2], the inhibition came to 91%. For the same compound, the Activity in test [3] was 0%.

On to `CCOC(=O)c1c(N)sc(-c2ccc(Cl)cc2)c1-c1cccc(C(F)(F)F)c1`, for which the ED50 in test [1] was determined as 6.6 µM. Besides, in test [2], the inhibition stood at 58.4%. In addition, in test [3], the Activity was determined as 57%.

`Nc1sc(-c2ccccc2)c(-c2cccc(C(F)(F)F)c2)c1C(=O)c1ccccc1`: the ED50 in test [1] was determined as 2.3 µM. The compound further had an inhibition in test [2] of 82.4%. The Activity in test [3] was found to be 18.1%.

Turning to `CC(=O)c1cccc(-c2sc(N)c(C(=O)c3ccccc3)c2-c2cccc(C(F)(F)F)c2)c1`, the ED50 in test [1] is > 10 µM. Also, in test [2], the inhibition is 33.1%. Moreover, the Activity in test [3] was 18.5%.

`CCOC(=O)c1c(N)sc(-c2ccc(C(C)=O)cc2)c1-c1cccc(C(F)(F)F)c1`: the ED50 in test [1] was > 10 µM. Further, the inhibition in test [2] came out at 64.6%. Also, the Activity in test [3] was 28.5%.

On to `Nc1sc(-c2ccc(Cl)cc2)c(-c2cccc(C(F)(F)F)c2)c1C(=O)c1ccccc1`, for which the ED50 in test [1] was > 10 µM. In test [2], this compound registered an inhibition of 59.1%. For the same compound, in test [3], the Activity amounted to 22.5%.

As to `COc1ccc(-c2sc(N)c(C(=O)c3ccccc3)c2-c2cccc(C(F)(F)F)c2)cc1`, the ED50 in test [1] was > 10 µM. The compound further returned an inhibition in test [2] of 65.2%. In addition, in test [3], the Activity is 7.4%.

Consider `Nc1sc(Cl)c(-c2cccc(C(F)(F)F)c2)c1C(=O)c1ccccc1`, for which the ED50 in test [1] is > 10 µM. In test [2], this compound registered an inhibition of 87.1%. Besides, the Activity in test [3] was determined as 22.2%.

In the case of `Nc1sc(Br)c(-c2cccc(C(F)(F)F)c2)c1C(=O)c1ccccc1`, the ED50 in test [1] was > 10 µM. Also, in test [2], the inhibition was 47.5%. In test [3], the Activity is 53.5%.

What is called inhibition is the share of the control response that was lost under treatment.
